How the values were obtained:
[1] = molecular target: T1, Phosphodiesterase 4A (Sus scrofa, UniProt O77823); test: Inhibitory potency against pig aortic PDE IV
T1 sequence (O77823 whole entry): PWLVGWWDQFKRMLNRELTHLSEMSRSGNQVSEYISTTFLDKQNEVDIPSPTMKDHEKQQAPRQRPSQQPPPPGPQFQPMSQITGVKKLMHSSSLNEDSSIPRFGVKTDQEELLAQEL
Procedure, shortened: (§1)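 Pig aortic PDE isozymes were separated by DEAE-trisacryl anion-exchange chromatography. PDE III was assayed in the presence of rolipram (10 µM) and PDE IV in the presence of siguazodan (10 µM) to exclude cross-contamination.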

[2] = system: Cavia porcellus; test: In vivo bronchodilator effect on histamine-induced bronchospasm in anaesthetized guinea pigs at 100 ug intravenous dose; type: functional
[3] = organism: Cavia porcellus; test: Inhibition of superoxide O2-generation from guinea pig peritoneal eosinophils; type: functional
Procedure, shortened: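 Guinea pig peritoneal eosinophils (10^6/well) were incubated for 45 min at 37 °C in HBSS with p-iodonitrotetrazolium violet (0.5 mg/mL). Superoxide was measured as SOD-inhibitable dye reduction: cells were pelleted and dissolved overnight at room temperature in DMSO/0.6 M HCl, and absorbance was read at 492 nm.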

[4] = Inhibitory potency against pig aortic PDE III.; set-up: species or system Sus scrofa; procedure, shortened: as §1
[5] = molecular target: T2, Phosphodiesterase 4 (Homo sapiens, UniProt P27815+Q08499+Q07343+Q08493); test: Inhibition of guinea pig PDE IV; type: protein assay, Cavia porcellus; details: target entry is the homologue from another species
[6] = molecular target: T2, Phosphodiesterase 4; test: Inhibition of solubilized eosinophil PDE IV; type: protein assay, Cavia porcellus
[7] = molecular target: Phosphodiesterase 1 (Sus scrofa); test: Inhibitory potency against pig aortic PDE I.
[8] = system: Cavia porcellus; test: In vivo bronchodilator effect on histamine-induced bronchospasm in anaesthetized guinea pigs at 20 ug intravenous dose; type: functional
[9] = system: Cavia porcellus; test: In vivo bronchodilator effect on histamine-induced bronchospasm in anaesthetized guinea pigs at 200 ug intravenous dose; type: functional
[10] = system: Cavia porcellus; test: In vivo bronchodilator effect on histamine-induced bronchospasm in anaesthetized guinea pigs at 10 ug intravenous dose; type: functional
[11] = system: Cavia porcellus; test: In vivo bronchodilator effect on histamine-induced bronchospasm in anaesthetized guinea pigs at 50 ug intravenous dose; type: functional

COc1ccc(C(=O)Oc2c(Cl)cccc2Cl)cc1OC1CCCC1
IC50 [1]: > 1000 µM

COc1ccc(C(=O)Nc2ccccc2Cl)cc1OC1CCCC1
Duration [2]: 27 min
Reduction [2]: 43%
IC50 [3]: 0.45 µM
IC50 [4]: > 200 µM
IC50 [5]: 0.186 µM
IC50 [6]: 0.051 µM
IC50 [1]: 0.19 µM
IC50 [7]: > 200 µM

COc1ccc(C(=O)NCc2ccccc2Cl)cc1OC1CCCC1
IC50 [1]: > 1000 µM

COc1ccc(C(=O)Nc2c(C)cccc2Cl)cc1OC1CCCC1
IC50 [4]: > 1000 µM
IC50 [1]: 0.1 µM
IC50 [7]: > 1000 µM

COc1ccc(C(=O)Nc2c(C)cccc2C)cc1OC1CCCC1
Duration [2]: 16 min
Reduction [2]: 24%
IC50 [3]: 0.17 µM
IC50 [4]: > 200 µM
IC50 [5]: 0.106 µM
IC50 [6]: 0.065 µM
IC50 [1]: 0.1 µM

COc1ccc(C(=O)Nc2ccncc2Cl)cc1OC1CCCC1
Reduction [8]: 26%
IC50 [3]: 0.03 µM
Duration [9]: 15 min
IC50 [5]: 0.016 µM
IC50 [6]: 0.002 µM
IC50 [1]: 0.016 µM

COc1ccc(C(=O)Nc2ncccc2C)cc1OC1CCCC1
IC50 [1]: 3.1 µM

COc1ccc(C(=O)Nc2ccccn2)cc1OC1CCCC1
IC50 [1]: 1 µM

COc1ccc(C(=O)Nc2ccccc2Cl)cc1OC(=O)c1ccccc1
IC50 [1]: > 1000 µM

COc1ccc(C(=O)Nc2ccc(F)cc2)cc1OC1CCCC1
IC50 [4]: > 1000 µM
IC50 [1]: > 1000 µM
IC50 [7]: > 1000 µM

COc1ccc(C(=O)Nc2ccccc2Br)cc1OC1CCCC1
IC50 [4]: > 1000 µM
IC50 [1]: 0.13 µM
IC50 [7]: > 1000 µM

COc1ccc(C(=O)Nc2c(Cl)cncc2Cl)cc1OC1CCCCC1
IC50 [1]: 0.05 µM

COc1ccc(C(=O)Nc2ccncc2)cc1OC1CCCC1
IC50 [1]: 0.8 µM

COc1ccc(C(=O)Nc2c(F)c(F)nc(F)c2F)cc1OC1CCCC1
IC50 [1]: 0.55 µM

COc1ccc(C(=O)Nc2c(C)nsc2Br)cc1OC1CCCC1
IC50 [1]: 0.5 µM

COc1ccc(C(=O)Nc2c(F)cccc2F)cc1OC
IC50 [1]: 0.9 µM

CCCCOc1cc(C(=O)Nc2c(Cl)cncc2Cl)ccc1OC
Duration [2]: 34 min
Reduction [2]: 52%
Reduction [8]: 78%
IC50 [3]: 0.48 µM
Duration [9]: 32 min
IC50 [5]: 0.0085 µM
IC50 [6]: 0.0025 µM
IC50 [1]: 0.008 µM

COc1ccc(C(=O)Nc2nccs2)cc1OC1CCCC1
IC50 [1]: 6.5 µM

CCCOc1cc(C(=O)Nc2c(F)cccc2F)ccc1OC
IC50 [1]: 1.6 µM

COc1ccc(C(=O)Nc2c(Cl)c(F)nc(F)c2Cl)cc1OC1CCCC1
IC50 [1]: 0.02 µM

COc1ccc(C(=O)Nc2c(C)nsc2C)cc1OC1CCCC1
IC50 [1]: 0.5 µM

COc1ccc(C(=O)Nc2c(Cl)ncnc2Cl)cc1OC1CCCC1
IC50 [1]: 0.4 µM

COc1ccc(C(=O)Nc2c(Cl)cccc2Cl)cc1OC1CC2CCC1C2 (centres undefined)
IC50 [1]: 0.01 µM

CCCCOc1cc(C(=O)Nc2c(Br)cncc2Br)ccc1OC
IC50 [1]: 0.07 µM

COc1ccc(C(=O)Nc2cccnc2)cc1OC1CCCC1
IC50 [1]: 0.55 µM

COc1ccc(C(=O)Nc2ccccc2O)cc1OC1CCCC1
IC50 [4]: > 200 µM
IC50 [1]: 1.3 µM
IC50 [7]: > 200 µM

COC(=O)c1ccccc1NC(=O)c1ccc(OC)c(OC2CCCC2)c1
IC50 [4]: > 40 µM
IC50 [1]: 3 µM
IC50 [7]: > 40 µM

COc1ccc(C(=O)Nc2c(Cl)cncc2Cl)cc1OC1CCCC1
Reduction [10]: 36%
Reduction [8]: 56%
Reduction [11]: 78%
IC50 [3]: 0.024 µM

COc1ccc(C(=O)Nc2ccccc2C)cc1OC1CCCC1
IC50 [4]: > 1000 µM
IC50 [1]: 0.3 µM
IC50 [7]: > 1000 µM

COc1ccc(C(=O)Nc2ccccc2Cl)cc1OC(=O)C1CCCC1
IC50 [1]: > 1000 µM

COc1ccc(C(=O)Nc2ccccc2C(F)(F)F)cc1OC1CCCC1
IC50 [4]: > 1000 µM
IC50 [1]: 3.1 µM
IC50 [7]: > 1000 µM

COc1ccc(C(=O)Nc2ncccc2Cl)cc1OC1CCCC1
IC50 [1]: 0.36 µM

CCCCOc1cc(C(=O)Nc2c(F)cccc2F)ccc1OC
IC50 [1]: 0.3 µM

COc1ccc(C(=O)Nc2cc(Cl)ccc2Cl)cc1OC1CCCC1
IC50 [4]: > 200 µM
IC50 [1]: 0.5 µM

COc1ccc(C(=O)Nc2c(C)cncc2C)cc1OC1CCCC1
IC50 [1]: 0.035 µM

COc1ccc(C(=O)Nc2cccc(Cl)c2Cl)cc1OC1CCCC1
IC50 [4]: > 200 µM
IC50 [1]: > 200 µM
IC50 [7]: > 200 µM

COc1ccc(C(=O)Nc2c(F)cccc2F)cc1OC1CCCCC1
IC50 [1]: 0.4 µM

COc1ccc(C(=O)Nc2c(F)cccc2Cl)cc1OC1CCCC1
IC50 [4]: > 1000 µM
IC50 [1]: 0.24 µM
IC50 [7]: > 1000 µM

COc1ccc(C(=O)Nc2ccccc2Cl)cc1OC(C)=O
IC50 [1]: 70 µM

COc1ccc(C(=O)Nc2ccccc2C(C)=O)cc1OC1CCCC1
IC50 [4]: > 40 µM
IC50 [1]: 1.2 µM

COc1ccc(C(=O)Nc2ccccc2C(=O)c2ccccc2)cc1OC1CCCC1
IC50 [4]: > 40 µM
IC50 [1]: 1.7 µM
IC50 [7]: > 40 µM

COc1ccc(C(=S)Nc2ccccc2Cl)cc1OC1CCCC1
IC50 [1]: 0.2 µM

COc1ccc(C(=O)Nc2c(Cl)c[n+]([O-])cc2Cl)cc1OC1CCCC1
Duration [2]: 39 min
Reduction [2]: 54%
Duration [11]: 18 min
Reduction [11]: 45%
IC50 [3]: 0.3 µM
IC50 [5]: 0.0023 µM
IC50 [6]: 0.002 µM
IC50 [1]: 0.002 µM

COc1ccc(C(=O)Nc2ccccc2[N+](=O)[O-])cc1OC1CCCC1
IC50 [4]: > 200 µM
IC50 [1]: 0.25 µM

COc1ccc(C(=O)Nc2cnccn2)cc1OC1CCCC1
IC50 [1]: 0.25 µM

COc1ccc(C(=O)Nc2ccc(Cl)cc2)cc1OC1CCCC1
IC50 [4]: > 1000 µM
IC50 [1]: > 1000 µM
IC50 [7]: > 1000 µM

COc1ccc(C(=O)Nc2c(Cl)cccc2Cl)cc1OC1CCCC1
Duration [2]: 34 min
Reduction [2]: 48%
Reduction [8]: 55%
IC50 [3]: 0.53 µM
Duration [9]: 30 min
IC50 [4]: > 1000 µM
IC50 [5]: 0.023 µM
IC50 [6]: 0.005 µM
IC50 [1]: 0.023 µM

COc1ccc(C(=O)Nc2ccccc2Cl)cc1OC
IC50 [1]: 0.65 µM

COc1ccc(C(=O)Nc2c(F)cccc2F)cc1
IC50 [1]: 37 µM

COc1ccc(C(=O)Nc2ccccc2C#N)cc1OC1CCCC1
IC50 [4]: 9.5 µM
IC50 [1]: 2.5 µM

COc1ccc(C(=O)Nc2c(Br)cccc2Br)cc1OC1CCCC1
IC50 [4]: > 1000 µM
IC50 [1]: 0.4 µM

O=C(Nc1c(F)cccc1F)c1cccc(OC2CCCC2)c1
IC50 [1]: 15 µM

COc1ccc(C(=O)Nc2c(Br)cncc2Br)cc1OC1CCCC1
IC50 [1]: 0.007 µM

COc1ccc(C(=O)Nc2ccccc2)cc1OC1CCCC1
Reduction [8]: 32%
IC50 [3]: > 10 µM
Duration [9]: 6 min
IC50 [4]: > 1000 µM
IC50 [5]: 2.566 µM
IC50 [6]: 0.145 µM
IC50 [1]: 2.6 µM

COc1ccc(C(=O)Nc2ccccc2Cl)cc1OC(=O)C(C)(C)C
IC50 [1]: > 1000 µM

COc1ccc(C(=O)Nc2c(F)cccc2F)cc1OC1CCCC1
Duration [2]: 18 min
Reduction [2]: 29%
Reduction [8]: 54%
IC50 [3]: 0.58 µM
Duration [9]: 48 min
IC50 [4]: > 1000 µM
IC50 [5]: 0.066 µM
IC50 [6]: 0.018 µM
IC50 [1]: 0.07 µM
IC50 [7]: > 1000 µM

COc1ccc(C(=O)Nc2c(F)c(F)nc(F)c2Cl)cc1OC1CCCC1
IC50 [1]: 0.1 µM

COc1ccc(C(=O)Nc2c(C)nsc2C#N)cc1OC1CCCC1
IC50 [1]: 0.2 µM

COc1ccc(C(=O)Nc2ccccc2F)cc1OC1CCCC1
IC50 [4]: > 1000 µM
IC50 [1]: 10.7 µM
IC50 [7]: > 1000 µM

COc1ccc(C(=O)Nc2c(F)cnc(F)c2F)cc1OC1CCCC1
IC50 [1]: 0.085 µM

COc1ccc(C(=O)Nc2cccc(C)c2)cc1OC1CCCC1
IC50 [4]: > 200 µM
IC50 [1]: 1 µM

COc1ccc(C(=O)Nc2ccc(C)cc2)cc1OC1CCCC1
IC50 [4]: > 200 µM
IC50 [1]: > 200 µM
IC50 [7]: > 200 µM

COc1ccc(C(=O)Nc2ccccc2SC)cc1OC1CCCC1
IC50 [4]: > 200 µM
IC50 [1]: 1.2 µM
IC50 [7]: > 200 µM

COc1ccc(C(=O)Nc2c(Cl)cncc2Cl)cc1OC
IC50 [1]: 0.1 µM

COc1ccc(C(=O)Nc2cnccc2Cl)cc1OC1CCCC1
IC50 [1]: 0.12 µM

COc1ccc(C(=O)Nc2cccc(Cl)c2)cc1OC1CCCC1
IC50 [4]: > 40 µM
IC50 [1]: 1.3 µM
IC50 [7]: > 40 µM

COc1ccc(C(=O)Nc2ncccn2)cc1OC1CCCC1
IC50 [1]: 3.5 µM

COc1ccc(C(=O)Nc2c(C)noc2C)cc1OC1CCCC1
IC50 [1]: 0.45 µM

COc1ccc(C(=O)Nc2c(Cl)cncc2Cl)cc1OC1CC2CCC1C2 (racemic)
Duration [2]: 59 min
Reduction [2]: 80%
Duration [11]: 29 min
Reduction [11]: 35%
IC50 [3]: 0.022 µM
IC50 [5]: 0.0014 µM
IC50 [6]: 0.0005 µM
IC50 [1]: 0.001 µM

COc1ccc(C(=O)Nc2c(Cl)cncc2Cl)cc1OC1CC2CCC1C2 (stereo in doubt; (+)16g)
IC50 [1]: 0.001 µM

COc1ccc(C(=O)Nc2c(Cl)cncc2Cl)cc1OC1CC2CCC1C2 (stereo in doubt; (-)16f)
IC50 [1]: 0.001 µM

COc1ccc(C2CNC(=O)C2)cc1OC1CCCC1 (centres undefined) [ROLIPRAM]
Duration [10]: 15 min
Reduction [10]: 15%
Duration [8]: 29 min
Reduction [8]: 48%
Duration [11]: 38 min
Reduction [11]: 58%
IC50 [3]: 0.16 µM

From ChEMBL document CHEMBL1127531, “Selective type IV phosphodiesterase inhibitors as antiasthmatic agents. The syntheses and biological activities of 3-(cyclopentyloxy)-4-methoxybenzamides and analogues” (J Med Chem, 1994)
